Measurements as given in ChEMBL document CHEMBL5214901 (J Med Chem, 2021).
Calls of active or inactive are those of the source. The rule behind the calls is not given here.

Experiments:
[1] = test system: Human alphaherpesvirus 1; assay: Antiviral activity against HSV-1 R8102 infected in HEK293T cells assessed as inhibition of viral replication using ONPG as substrate incubated for 1 hrs followed by viral infection measured after 90 mins by microplate reader analysis; type: functional, organism-based; conditions: dose <= 1000.0 µM, DDE = dose-dependent effect
Outline: (§1)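 Peptides were dissolved at 10 mM (stock) in serum-free DMEM and neutralized with Tris-HCl. 293T cells (low endogenous αvβ6/αvβ8) were pretreated with increasing peptide concentrations for 1 h at 37 °C. Cells were then infected with lacZ-reporter R8102 at MOI 5 PFU/cell for 90 min at 37 °C with peptide. After rinsing, cells were incubated 8 h without peptide. Infection was read as β-galactosidase activity with ONPG; triplicate, SD.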

[2] = test system: Human alphaherpesvirus 1; assay: Antiviral activity against HSV-1 K26GFP infected in J cells expressing nectin1 plus alphavbeta6 integrin at 700 uM incubated for 48 hrs followed by viral infection measured after 16 hrs by fluorescent microscopy; type: functional, organism-based; conditions: time 64.0 hrs
Outline: (§2)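 J cells were transfected with nectin1 (75 ng DNA/24 well) plus αv+β6, αv+β8, or both integrin plasmids (300 ng each). Total DNA was made up to 675 ng with Erb-2 plasmid. At 48 h, cells got 700 μM peptide for 1 h at 37 °C, then K26GFP at 1 PFU/cell for 90 min with peptide. Acid wash (pH 3), then 16 h without peptide. EGFP was read by fluorescence microscopy and flow cytometry MFI (≥10 000 events); triplicates ± SD.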

[3] = target: Integrin alpha-V/beta-6 (Homo sapiens, UniProt P06756+P18564); assay: Inhibition of human recombinant integrin alphavbeta6 incubated for 1 hr by ELISA assay; type: protein-complex assay
[4] = test system: Human alphaherpesvirus 1; assay: Antiviral activity against HSV-1 R8102 infected in HEK293T cells assessed as inhibition of viral replication at 500 to 1000 uM using ONPG as substrate incubated for 1 hrs followed by viral infection measured after 90 mins by microplate reader analysis relative to control; type: functional; set-up: scale not given: the % may be the effect or the level left; conditions: dose 500-1000 µM; outline: as §1
[5] = test system: Human alphaherpesvirus 1; assay: Antiviral activity against HSV-1 K26GFP infected in J cells expressing nectin1 plus alphavbeta6/alphavbeta8 integrin at 700 uM incubated for 48 hrs followed by viral infection measured after 16 hrs by fluorescent microscopy; type: functional, organism-based; conditions: time 64.0 hrs; outline: as §2
[6] = test system: Human alphaherpesvirus 1; assay: Antiviral activity against HSV-1 K26GFP infected in J cells expressing nectin1 plus alphavbeta8 integrin at 700 uM incubated for 48 hrs followed by viral infection measured after 16 hrs by fluorescent microscopy; type: functional, organism-based; conditions: time 64.0 hrs; outline: as §2
[7] = test system: Human alphaherpesvirus 1; assay: Antiviral activity against HSV-1 K26GFP infected in J cells expressing nectin1 plus alphavbeta6/alphavbeta8 integrin assessed as alphavbeta6/alphavbeta8 receptor internalization at 700 uM incubated for 1 hrs followed by viral infection by flow cytometry assay; type: functional, organism-based
Outline: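 Transfected J cells expressed nectin1 plus both αvβ6 and αvβ8 (48 h post-transfection) and were treated with 700 μM peptide for 1 h at 37 °C. Surface β6 and β8 were stained for 1 h at 4 °C with APC-conjugated mAbs outside the RGD-binding site. Nectin1 was stained with R1.302 plus APC secondary. Read-out was flow cytometry APC MFI of gated cells, ≥10 000 events; triplicates ± SD.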

[8] = test system: Human alphaherpesvirus 1; assay: Inhibition of HSV-1 soluble gH binding to alphavbeta6/alphavbeta8 integrin expressed in […] J cells at 700 uM incubated for 1 hr by flow cytometry assay; type: cell-based
Outline: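 J cells were transfected with nectin1 plus αvβ6 and αvβ8 and, 48 h later, exposed to 700 μM peptide for 1 h at 37 °C. They were then incubated for 1 h at 4 °C with 2 μM One-STrEP-tagged soluble gH in DMEM/5% FBS/30 mM HEPES. Soluble gB served as the control protein. Binding was detected with PE-Strep-Tactin (1 h, 4 °C) as flow cytometry MFI (≥10 000 events); triplicates ± SD.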

Sequence of Integrin alpha-V/beta-6 (P06756 31-889 limits assumed): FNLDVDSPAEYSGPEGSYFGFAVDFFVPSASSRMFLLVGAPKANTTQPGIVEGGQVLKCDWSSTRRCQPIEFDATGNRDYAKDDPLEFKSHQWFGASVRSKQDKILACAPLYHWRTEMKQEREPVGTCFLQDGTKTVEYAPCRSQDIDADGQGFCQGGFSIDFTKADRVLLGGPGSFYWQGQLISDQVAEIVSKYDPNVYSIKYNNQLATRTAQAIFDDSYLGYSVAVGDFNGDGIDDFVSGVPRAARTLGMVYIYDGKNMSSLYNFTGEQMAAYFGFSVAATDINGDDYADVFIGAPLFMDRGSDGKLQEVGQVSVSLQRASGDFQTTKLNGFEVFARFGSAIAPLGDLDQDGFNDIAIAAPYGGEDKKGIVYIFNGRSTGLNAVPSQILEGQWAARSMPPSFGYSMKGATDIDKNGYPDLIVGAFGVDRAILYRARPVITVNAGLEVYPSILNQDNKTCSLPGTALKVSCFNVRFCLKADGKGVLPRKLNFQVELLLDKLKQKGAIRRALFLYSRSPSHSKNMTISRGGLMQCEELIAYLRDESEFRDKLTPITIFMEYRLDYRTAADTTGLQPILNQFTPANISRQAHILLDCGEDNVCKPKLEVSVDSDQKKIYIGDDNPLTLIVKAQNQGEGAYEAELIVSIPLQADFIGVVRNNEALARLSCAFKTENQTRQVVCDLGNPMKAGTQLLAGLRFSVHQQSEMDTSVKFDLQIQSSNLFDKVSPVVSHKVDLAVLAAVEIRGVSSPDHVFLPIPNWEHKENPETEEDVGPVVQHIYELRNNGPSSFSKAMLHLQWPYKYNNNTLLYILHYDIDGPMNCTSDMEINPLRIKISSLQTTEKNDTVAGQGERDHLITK
Sequence of Integrin alpha-V/beta-6 (P06756 891-1048 limits assumed): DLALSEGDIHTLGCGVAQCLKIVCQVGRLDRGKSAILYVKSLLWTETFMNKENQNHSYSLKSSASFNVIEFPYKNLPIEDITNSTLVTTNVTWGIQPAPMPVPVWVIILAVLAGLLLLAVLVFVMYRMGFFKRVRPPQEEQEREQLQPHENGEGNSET
Sequence of Integrin alpha-V/beta-6 (P18564 22-788 limits assumed): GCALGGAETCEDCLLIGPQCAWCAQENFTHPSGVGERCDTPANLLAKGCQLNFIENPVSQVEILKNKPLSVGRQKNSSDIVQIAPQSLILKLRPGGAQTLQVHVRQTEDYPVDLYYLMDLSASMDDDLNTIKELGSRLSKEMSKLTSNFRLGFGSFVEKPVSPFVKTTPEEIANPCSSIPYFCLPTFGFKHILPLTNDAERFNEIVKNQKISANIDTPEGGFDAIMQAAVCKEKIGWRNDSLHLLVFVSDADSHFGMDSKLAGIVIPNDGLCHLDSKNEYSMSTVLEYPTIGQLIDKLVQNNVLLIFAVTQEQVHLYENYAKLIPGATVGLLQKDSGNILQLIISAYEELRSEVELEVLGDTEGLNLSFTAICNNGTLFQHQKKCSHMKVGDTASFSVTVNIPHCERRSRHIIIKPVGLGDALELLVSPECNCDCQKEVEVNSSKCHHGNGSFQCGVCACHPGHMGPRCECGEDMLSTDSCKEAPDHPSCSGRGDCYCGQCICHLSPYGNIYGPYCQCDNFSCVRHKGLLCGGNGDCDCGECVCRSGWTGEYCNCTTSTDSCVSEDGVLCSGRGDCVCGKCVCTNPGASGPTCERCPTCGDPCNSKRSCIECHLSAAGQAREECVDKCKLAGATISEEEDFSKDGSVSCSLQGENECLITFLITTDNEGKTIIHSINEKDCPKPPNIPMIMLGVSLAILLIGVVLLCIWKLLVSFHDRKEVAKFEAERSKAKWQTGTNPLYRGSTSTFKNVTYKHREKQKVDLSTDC

IC50 [3] | Compound | Activity [1] | Activity [2] | also measured
– | N=C(N)NCCC[C@@H]1NC(=O)CC[C@@H](C(N)=O)NC(=O)[C@H](C2CCCCC2)NC(=O)[C@H](CC(=O)O)NC(=O)CNC1=O | Dde | Active | –
38 nM | CC(C)C[C@H](NC(=O)[C@H](CO)NC(=O)[C@H](CC(=O)O)NC(=O)[C@H](CC(C)C)NC(=O)[C@H](CC(=O)O)NC(=O)[C@@H](NC(=O)[C@@H](N)CCCNC(=N)N)[C@@H](C)O)C(=O)N[C@@H](CCCNC(=N)N)C(=O)N[C@H](C(=O)O)[C@@H](C)O | – | – | –
– | CN1C(=O)[C@H](C2CCCCC2)NC(=O)[C@H](CC(=O)O)NC(=O)CNC(=O)[C@H](CCCNC(=N)N)NC(=O)CC[C@H]1C(N)=O | Dde | Active | Activity [4]: 70%; Activity [5]: Active; Activity [6]: Active; Activity [7]: Active; inhibition [8]: Active
> 5000 nM | CN1C(=O)CNC(=O)[C@H](CCCNC(=N)N)NC(=O)CC[C@@H](C(N)=O)NC(=O)[C@H](C2CCCCC2)NC(=O)[C@@H]1CC(=O)O | – | – | –
